In ChEMBL document CHEMBL3297699, “Synthesis of novel fluoro analogues of MKC442 as microbicides” (J Med Chem, 2014):

Tests used:
[1] = Cytotoxicity against human MT4 cells after 96 hrs by MTT assay; assay type: cell-based
How it was run: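 Serial compound dilutions (from DMSO stocks at […]) are added, then cells are held 96 h at 37 °C in humidified 5% CO2. Viability is read by MTT. The value is the concentration reducing proliferation by 50%, as the mean of three independent determinations, run in parallel with the antiviral assays.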

[2] = system: Human immunodeficiency virus 1; experiment: Antiviral activity against wild type HIV1 3B infected in human MT4 cells assessed as inhibition of virus-induced cytopathogenicity after 4 days by MTT assay; assay type: functional, organism-based; conditions: Human immunodeficiency virus 1, 3B, MT4, 96 h
How it was run: (§1)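 MT-4 cells grown at 37 °C, 5% CO2 in RPMI-1640 with 10% FCS, penicillin and streptomycin. Compounds taken up in DMSO at […] (stock), then diluted in medium. 1 × 10^4 cells per well with serial compound dilutions, then HIV-1 inoculum sized to give complete cytopathogenicity by day 4. Viability read by MTT. […] Mean of three independent determinations.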

[3] = system: Human immunodeficiency virus 1; experiment: Antiviral activity against efavirenz-resistant HIV1 harboring RT 100I, 103R, 179D, 225H mutant infected in human MT4 cells assessed as inhibition of virus-induced cytopathogenicity after 4 days by MTT assay; assay type: functional, organism-based; conditions: Human immunodeficiency virus 1, MT4; how it was run: as §1
[4] = system: Human immunodeficiency virus 1; experiment: Antiviral activity against […] HIV1 harboring Y181C mutant infected in human MT4 cells assessed as inhibition of virus-induced cytopathogenicity after 4 days by MTT assay; assay type: functional, organism-based; conditions: Human immunodeficiency virus 1, MT4, 96 h; how it was run: as §1
[5] = system: Human immunodeficiency virus 1; experiment: Antiviral activity against […] HIV1 harboring 103N, 181C mutant infected in human MT4 cells assessed as inhibition of virus-induced cytopathogenicity after 4 days by MTT assay; assay type: functional, organism-based; conditions: Human immunodeficiency virus 1, MT4, 96 h; how it was run: as §1
[6] = system: Human immunodeficiency virus 1; experiment: Antiviral activity against zidovudine-resistant HIV1 harboring RT 67N, 70R, 215F, 219Q mutant infected in human MT4 cells assessed as inhibition of virus-induced cytopathogenicity after 4 days by MTT assay; assay type: functional, organism-based; conditions: Human immunodeficiency virus 1, MT4, 96 h; how it was run: as §1
[7] = system: Human immunodeficiency virus 1; experiment: Antiviral activity against MDR-resistant HIV1 harboring 41L, 74V, 106A, 215Y mutant infected in human MT4 cells assessed as inhibition of virus-induced cytopathogenicity after 4 days by MTT assay; assay type: functional, organism-based; conditions: Human immunodeficiency virus 1, MT4, 96 h; how it was run: as §1
[8] = system: Human immunodeficiency virus 1; experiment: Antiviral activity against saquinavir-resistant HIV1 infected in human MT4 cells assessed as inhibition of virus-induced cytopathogenicity after 4 days by MTT assay; assay type: functional, organism-based; conditions: Human immunodeficiency virus 1, MT4, 96 h; how it was run: as §1
[9] = system: Human immunodeficiency virus 1; experiment: Antiviral activity against 6-[(3,5-Dimethylphenyl)fluoromethyl]-5-ethyl-1-{[[4-(3-hydroxyprop-1-ynyl)benzyl]oxy]methyl}pyrimidine-2,4(1H,3H)-dione-resistant HIV1 harboring RT 106I, 181C mutant infected in human MT4 cells assessed as inhibition of virus-induced cytopathogenicity after 4 days by MTT assay; assay type: functional, organism-based; conditions: Human immunodeficiency virus 1, MT4; how it was run: as §1
[10] = system: Human immunodeficiency virus 1; experiment: Antiviral activity against MC1220-resistant HIV1 harboring RT 100I, 179D, 181C mutant infected in human MT4 cells assessed as inhibition of virus-induced cytopathogenicity after 4 days by MTT assay; assay type: functional, organism-based; conditions: Human immunodeficiency virus 1, MT4, 96 h; how it was run: as §1
[11] = system: Human immunodeficiency virus 1; experiment: Antiviral activity against TMC120-resistant HIV1 harboring RT 100I, 138G mutant infected in human MT4 cells assessed as inhibition of virus-induced cytopathogenicity after 4 days by MTT assay; assay type: functional, organism-based; conditions: Human immunodeficiency virus 1, MT4, 96 h; how it was run: as §1
[12] = system: Human immunodeficiency virus 1; experiment: Antiviral activity against TMC125-resistant HIV1 harboring RT 109M, 138K, 190E mutant infected in human MT4 cells assessed as inhibition of virus-induced cytopathogenicity after 4 days by MTT assay; assay type: functional, organism-based; conditions: Human immunodeficiency virus 1, MT4, 96 h; how it was run: as §1
[13] = Cytotoxicity against human MT4 cells after 40 days by MTT assay; assay type: cell-based
How it was run: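 Mock-infected MT-4 cells at 1 × 10^5 cells/mL, 37 °C, with various compound concentrations for 40 days. One-tenth of the culture is moved every 3−4 days into fresh drug-containing medium at low density to keep growth exponential. Viability is read by MTT at each passage. The value is the maximum concentration still allowing exponential proliferation, as the mean of three determinations.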

[14] = system: Human immunodeficiency virus 1; experiment: Antiviral activity against HIV1 infected in human MT4 cells assessed as lowest compound concentration required to irreversibly knock out vial multiplication treated by chronic treatment measured after 40 days by MTT assay; assay type: functional
How it was run: (§2)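 HIV-1-infected MT-4 cells at high MOI (5−10 CCID50/cell) in 40-day assays. Compound is given continuously (chronic), for only the first 4 h after infection, or for 4 h immediately before infection. Cells are resuspended at 10^5 cells/mL every 4 days. The value is the lowest concentration that irreversibly knocks out HIV-1 multiplication, as the mean of three independent determinations.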

[15] = system: Human immunodeficiency virus 1; experiment: Antiviral activity against HIV1 infected in human MT4 cells assessed as lowest compound concentration required to irreversibly knock out vial multiplication treated 4 hrs after infection measured after 40 days by MTT assay; assay type: functional; how it was run: as §2
[16] = system: Human immunodeficiency virus 1; experiment: Antiviral activity against HIV1 infected in human MT4 cells assessed as lowest compound concentration required to irreversibly knock out vial multiplication treated 4 hrs before infection measured after 40 days by MTT assay; assay type: functional; how it was run: as §2
[17] = system: Human immunodeficiency virus 1; experiment: Antiviral activity against HIV1 MP1308 infected in human dendritic cells assessed as inhibition of p24; conditions: Human immunodeficiency virus 1, MP1308, dendritic cells
[18] = system: Human immunodeficiency virus 1; experiment: Antiviral activity against HIV1 MP1033 infected in human dendritic cells assessed as inhibition of p24; conditions: Human immunodeficiency virus 1, MP1033, dendritic cells
[19] = system: Human immunodeficiency virus 1; experiment: Antiviral activity against HIV1 W5269 infected in human dendritic cells assessed as inhibition of p24 production; conditions: Human immunodeficiency virus 1, W5269, dendritic cells
[20] = system: Human immunodeficiency virus 1; experiment: Antiviral activity against HIV1 MP582 infected in human dendritic cells assessed as inhibition of p24 production; conditions: Human immunodeficiency virus 1, MP582, dendritic cells
[21] = system: Human immunodeficiency virus 1; experiment: Antiviral activity against HIV1 CRF01 infected in human dendritic cells assessed as inhibition of p24 in supernatants; conditions: Human immunodeficiency virus 1, CRF01, dendritic cells
[22] = system: Human immunodeficiency virus 1; experiment: Antiviral activity against HIV1 CRF02 infected in human dendritic cells assessed as inhibition of p24 in supernatants; conditions: Human immunodeficiency virus 1, CRF02, dendritic cells
[23] = system: Human immunodeficiency virus 1; experiment: Antiviral activity against HIV1 MP634 infected in human dendritic cells assessed as inhibition of p24 in supernatants; conditions: Human immunodeficiency virus 1, MP634, dendritic cells
[24] = system: Human immunodeficiency virus 1; experiment: Antiviral activity against HIV1 MP411 infected in human dendritic cells assessed as inhibition of p24 in supernatants; conditions: Human immunodeficiency virus 1, MP411, dendritic cells
[25] = system: Human immunodeficiency virus 1; experiment: Antiviral activity against NRTI-resistant HIV1 MP1315 infected in human dendritic cells assessed as inhibition of p24 in supernatants; conditions: Human immunodeficiency virus 1, MP1315, dendritic cells
[26] = system: Human immunodeficiency virus 1; experiment: Ratio of EC50 for efavirenz-resistant HIV1 harboring RT 100I, 103R, 179D, 225H mutant to EC50 for wild type HIV1 3B; assay type: functional
[27] = system: Human immunodeficiency virus 1; experiment: Ratio of EC50 for zidovudine-resistant HIV1 harboring RT 67N, 70R, 215F, 219Q mutant to EC50 for wild type HIV1 3B; assay type: functional
[28] = system: Human immunodeficiency virus 1; experiment: Ratio of EC50 for MDR-resistant HIV1 harboring 41L, 74V, 106A, 215Y mutant to EC50 for wild type HIV1 3B; assay type: functional
[29] = system: Human immunodeficiency virus 1; experiment: Ratio of EC50 for saquinavir-resistant HIV1 to EC50 for wild type HIV1 3B; assay type: functional
[30] = system: Human immunodeficiency virus 1; experiment: Ratio of MC1220 EC50 to compound EC50 for HIV1 MP634 infected in human cells

Structure (SMILES) | CC50 at 96 h [1] [nM] | EC50 [2] [nM] | EC50 [3] [nM] | EC50 [4] [nM] | EC50 [5] [nM] | EC50 [6] [nM] | EC50 [7] [nM] | EC50 [8] [nM] | EC50 [9] [nM] | EC50 [10] [nM] | EC50 [11] [nM] | EC50 [12] [nM] | MNTC at 960 h [13] [µM] | Activity [14] [µM] | EC99 [17] [µM] | EC99 [18] [µM] | EC99 [21] [µM] | EC99 [22] [µM] | EC99 [23] [µM] | EC99 [25] [µM] | also measured
CC(C)(C)NC(=O)[C@@H]1C[C@@H]2CCCC[C@@H]2CN1C[C@@H](O)[C@H](Cc1ccccc1)NC(=O)[C@H](CC(N)=O)NC(=O)c1ccc2ccccc2n1 | 15000 | 20 | 10 | 20 | 10 | 10 | 20 | 90 | 20 | 10 | 20 | 10 | – | – | – | – | – | – | – | – | –
Cc1c(C(C)c2c(F)cccc2F)nc(N(C)C)[nH]c1=O (stereo not given) | ≥ 100000 | 2 | 2000 | 800 | > 20000 | 4 | 10 | 10 | 700 | 3000 | 2000 | 3000 | 30 | <0.1 | 0.01 | 0.01 | 0.001 | 0.01 | 0.1 | ≤ 0.0001 | Activity [15]: <5 µM; Activity [16]: <5 µM; EC99 [19]: 0.01 µM; EC99 [20]: 0.001 µM; EC99 [24]: 0.01 µM
CCc1c(C(F)c2cc(C)cc(C)c2)n(COCc2ccc(C#CCO)cc2)c(=O)[nH]c1=O (stereo not given) | 37000 | 6 | 100 | 40 | 300 | 10 | 20 | 20 | 2000 | 40 | 10 | 900 | 10 | 0.5 | 0.01 | 0.01 | 0.01 | 0.1 | 0.01 | 0.0001 | Ratio EC50 [26]: >10; Ratio EC50 [27]: 1.7; Ratio EC50 [28]: 3.3; Ratio EC50 [29]: 3.3; Activity [15]: >20 µM; Activity [16]: >20 µM; Ratio EC50 [30]: 10; EC99 [19]: 0.01 µM; EC99 [20]: 0.01 µM; EC99 [24]: 0.01 µM
Cc1cc(C)c(Nc2ccnc(Nc3ccc(C#N)cc3)n2)c(C)c1 [DAPIVIRINE] | 2000 | 3 | 200 | 40 | 50 | 1 | 2 | 3 | 100 | 100 | > 20000 | > 20000 | 0.3 | 0.1 | 0.01 | 0.01 | 0.01 | 0.01 | 0.01 | 0.0001 | Activity [15]: >20 µM; Activity [16]: >20 µM; EC99 [24]: 0.01 µM
O=C1Nc2ccc(Cl)cc2[C@@](C#CC2CC2)(C(F)(F)F)O1 [EFAVIRENZ] | – | – | 6000 | – | 80 | 2 | 4 | – | 60 | 100 | 90 | 7000 | – | – | 0.01 | 0.01 | 0.01 | 0.01 | 0.01 | ≤ 0.0001 | EC99 [19]: 0.01 µM
